The results in this text go back to ChEMBL document CHEMBL3804829, “Two New Faces of Amifostine: Protector from DNA Damage in Normal Cells and Inhibitor of DNA Repair in Cancer Cells” (J Med Chem, 2016).

The test system of data set [1] is MCF7. The experiment in a line: Reduction of DNA DSB repair in gamma irradiated human MCF7 cells at 4 mM preincubated for 15 mins followed by gamma irradiation measured after 60 to 120 mins by neutral comet assay. It is filed as functional, cell-based.
The test system of data set [2] is NHDF. Briefly: Protection against DNA damage in gamma irradiated human NHDF assessed as decrease in double strand breakage of DNA at 4 mM preincubated for 15 mins followed by gamma irradiation measured after 5 mins by neutral comet assay. It counts as functional, cell-based.
For data set [3], the system named is MCF7. The experiment in a line: Induction of DNA damage in gamma irradiated human MCF7 cells assessed as increase in double strand breakage of DNA at 4 mM preincubated for 15 mins followed by gamma irradiation measured after 5 mins by neutral comet assay. It counts as functional, cell-based.
Data set [4] relates to MCF7. Briefly: Decrease in median number of […]/53BP1 foci per nucleus in gamma irradiated human MCF7 cells at 4 mM preincubated for 15 mins followed by gamma irradiation measured after 60 mins by confocal fluorescence microscopic analysis relative to control. It is filed as functional. Set-up: scale not given: the % may be the effect or the level left. The method, boiled down: (§1)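 Cells received 4 mM drug 15 min before 1 Gy γ-irradiation and were sampled at 5, 60 and 120 min post-irradiation. They were fixed in paraformaldehyde to keep nuclei in 3D and immunostained for γH2AX and 53BP1. Imaging used high-resolution confocal microscopy. A DSB was scored only where a γH2AX focus colocalized with 53BP1 and met a minimum size set separately for each time point. The read-out was median foci per nucleus against untreated irradiated cells.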

Data set [5] relates to NHDF. The experiment in a line: Drug uptake in human NHDF at 4 mM after 20 to 75 mins by LC-MS/MS analysis. It counts as ADME, cell-based. To be noted: 4000 µM.
Data set [6] relates to MCF7. The experiment in a line: Drug uptake in human MCF7 cells at 4 mM after 20 to 75 mins by LC-MS/MS analysis. It counts as ADME, cell-based. To be noted: mcf7, 4000 µM.
The subject of data set [7] is MCF7. Briefly: Decrease in median number of […]/53BP1 foci per nucleus in gamma irradiated human MCF7 cells at 4 mM preincubated for 15 mins followed by gamma irradiation measured after 5 mins by confocal fluorescence microscopic analysis relative to control. It counts as functional. Set-up: scale not given: the % may be the effect or the level left. Summed up:
as §1

In data set [8] the test system is NHDF. The experiment in a line: Protection against DNA damage in gamma irradiated human NHDF assessed as decrease in median number of gammaH2AX/53BP1 foci per nucleus at 4 mM preincubated for 15 mins followed by gamma irradiation measured after 60 mins by confocal fluorescence microscopic analysis relative to control. It counts as functional. Set-up: scale not given: the % may be the effect or the level left. Summed up:
(§2)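 NHDF fibroblasts or MCF7 cells, with or without 4 mM amifostine added 15 min before 1 Gy γ-irradiation. Sampled at 5, 60 and 120 min post-irradiation and fixed in paraformaldehyde to keep nuclei 3D-intact. γH2AX and 53BP1 were immunodetected and imaged by high-resolution confocal microscopy. A DSB was scored only as a γH2AX focus colocalizing with 53BP1 above a minimum size set for each time point. Read-out: median foci per nucleus.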

The subject of data set [9] is NHDF. The experiment in a line: Protection against DNA damage in gamma irradiated human NHDF assessed as decrease in median number of gammaH2AX/53BP1 foci per nucleus at 4 mM preincubated for 15 mins followed by gamma irradiation measured after 5 mins by confocal fluorescence microscopic analysis relative to control. It is filed as functional. Also on record: scale not given: the % may be the effect or the level left. Summed up: as §2

Data set [10] has as its system NHDF. Briefly: Induction of DNA DSB repair in gamma irradiated human NHDF assessed as median number of […]/53BP1 foci per nucleus at 4 mM preincubated for 15 mins followed by gamma irradiation measured after 60 mins by confocal fluorescence microscopic analysis relative to control. It is filed as functional. The method, boiled down:
as §1

Data set [11] has as its system NHDF. The experiment in a line: Induction of DNA DSB repair in gamma irradiated human NHDF at 4 mM preincubated for 15 mins followed by gamma irradiation measured after 60 to 120 mins by neutral comet assay. It counts as functional, cell-based.
For data set [12], the system named is MCF7. Briefly: Induction of DNA damage in gamma irradiated human MCF7 cells assessed as median number of […]/53BP1 foci per nucleus at 4 mM preincubated for 15 mins followed by gamma irradiation measured after 60 mins by confocal fluorescence microscopic analysis relative to control.
Data set [13] in a line: Prodrug conversion in human MCF7 cells assessed as ALP-mediated WR-1065 formation at 4 mM after 20 to 75 mins by LC-MS/MS analysis. It counts as ADME, cell-based. To be noted: mcf7, 4000 µM.
Data set [14] is described as follows: Ratio of prodrug conversion in human NHDF assessed as ALP-mediated WR-1065 formation at 20 mins to prodrug conversion in human MCF7 cells assessed as ALP-mediated WR-1065 formation at 20 mins. To be noted: mcf7, 20 min. It is filed as ADME, cell-based.
Data set [15] can be described thus: Ratio of prodrug conversion in human NHDF assessed as ALP-mediated WR-1065 formation at 75 mins to prodrug conversion in human MCF7 cells assessed as ALP-mediated WR-1065 formation at 75 mins. To be noted: mcf7, 1.25 h. It is filed as ADME, cell-based.
Data set [16] in a line: Ratio of prodrug conversion in human NHDF supernatants assessed as ALP-mediated WR-1065 formation at 75 mins to prodrug conversion in human MCF7 cell supernatants assessed as ALP-mediated WR-1065 formation at 75 mins. To be noted: mcf7, 1.25 h. It is filed as ADME, cell-based.
For data set [17], the system named is MCF7. Briefly: Induction of DNA damage in gamma irradiated human MCF7 cells assessed as increase in median number of […]/53BP1 foci per nucleus at 4 mM preincubated for 15 mins followed by gamma irradiation measured after 60 to 120 mins by confocal fluorescence microscopic analysis. It counts as functional, cell-based. Summed up: as §2
The nature of data set [18]: Prodrug conversion in human MCF7 cell supernatants assessed as ALP-mediated WR-1065 formation at 4 mM after 20 to 75 mins by LC-MS/MS analysis. It is filed as ADME, cell-based. To be noted: mcf7, 4000 µM.
Data set [19] in a line: Prodrug conversion in human NHDF cells assessed as ALP-mediated WR-1065 formation at 4 mM after 20 to 75 mins by LC-MS/MS analysis. It is filed as ADME, cell-based. To be noted: 4000 µM.
Data set [20] concerns NHDF. The experiment in a line: Induction of DNA DSB repair in gamma irradiated human NHDF assessed as median number of […]/53BP1 foci per nucleus preincubated for 15 mins followed by gamma irradiation measured after 120 mins by confocal fluorescence microscopic analysis relative to control. It counts as functional, cell-based. The method, boiled down:
as §2

A short description of data set [21]: Ratio of prodrug conversion in human NHDF supernatants assessed as ALP-mediated WR-1065 formation at 20 mins to prodrug conversion in human MCF7 cell supernatants assessed as ALP-mediated WR-1065 formation at 20 mins. To be noted: mcf7, 20 min. It counts as ADME, cell-based.
Data set [22] has as its system NHDF. The experiment in a line: Induction of DNA DSB repair in gamma irradiated human NHDF assessed as decrease in median number of […]/53BP1 foci per nucleus at 4 mM preincubated for 15 mins followed by gamma irradiation measured after 60 mins by confocal fluorescence microscopic analysis relative to 5 mins postirradiation. Also on record: scale not given: the % may be the effect or the level left. It counts as functional. Summed up:
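NHDF fibroblasts, with or without 4 mM amifostine 15 min before 1 Gy γ-rays, fixed in paraformaldehyde (3D-preserved). γH2AX foci colocalizing with 53BP1 and above a size threshold set per time point were counted by high-resolution confocal microscopy. Repair efficiency was taken as the median DSBs per nucleus at 5 min minus that at 60 min post-irradiation.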

Data set [23] concerns MCF7. The experiment in a line: Reduction of DNA DSB repair in gamma irradiated human MCF7 cells assessed as median number of […]/53BP1 foci per nucleus at 4 mM preincubated for 15 mins followed by gamma irradiation measured after 60 mins by confocal fluorescence microscopic analysis relative to control. It is filed as functional. Set-up: scale not given: the % may be the effect or the level left. The method, boiled down: as §2

Calls of active or inactive are those of the source. Where only a bound is given, the exact number is not on record here.

`NCCCNCCS` [WR-1065]: the outcome in data set [1], in [2] and in [11] was Active. The outcome in [3] was inactive. In addition, the Activity in [4] worked out at 82.9%; in data set [7] it was 75%; in data set [8] it was 50%; in [9], 65.2%; in data set [10] it was 17.7%. Further, the Drug uptake in data set [5] and in data set [6] was more than 90% each time.

As for `NCCCNCCSP(=O)(O)O` [AMIFOSTINE], the Activity in data set [12] was 137.5%; in data set [8], 61.9%; in data set [9], 75.8%; in data set [22], 10%; in data set [23], 20.7%. The result in data set [1], in data set [2], in data set [17], in data set [11] and in [20] was Active. For the same compound, the Drug metabolism result in data set [13], in data set [18] and in [19] was “metabolite_detected” in each case. For the same compound, the Ratio in data set [14] turned out to be 2.56; in data set [15] it was 1.47; in data set [16] it was 2.17; in [21] it was 1.62.
